Calls of active or inactive are those of the source. The calls are words filed in the database; no cut-off is given here.
How the values were obtained:
Homo sapiens [1] = organism: Homo sapiens; experiment: Selectivity for human GPR6 over human GRP12 assessed as fold change
Homo sapiens [2] = organism: Homo sapiens; experiment: Selectivity for human GPR6 over human GRP3 assessed as fold change
[3] = target: T1, G-protein coupled receptor 6 (Homo sapiens, UniProt P46095); experiment: Inverse agonist activity at human GPR6 expressed in CHO-K1 cells assessed as modulation of cAMP level incubated for 20 hrs by TR-FRET assay; format: functional, cell-based
Summary of the method: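 T-REx-CHO-K1 cells stably carrying tetracycline-inducible human GPR6 were induced with 2.0 μg/mL doxycycline for 20 h at 37 °C. No agonist was added, since receptor constitutive activity is used. Compound in Krebs Ringer's buffer with 0.5% fatty acid free BSA for 45 min at 37 °C. cAMP read by Eu-cAMP tracer/ULight anti-cAMP antibody TR-FRET. Four-parameter logistic fit; EC50 is the mean of ≥2 experiments, triplicate concentrations.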

Rattus norvegicus [4] = experiment: Reversal of haloperidol-induced catalepsy in Sprague-Dawley rat assessed as reduction in catalepsy at 0.6 mg/kg, ip measured after 120 min; format: functional, organism-based
Summary of the method: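 Positive-control arm in male Sprague-Dawley rats (n = 9–10/group): A2A antagonist KW6002 at 0.6 mg/kg i.p., given together with haloperidol 1 mg/kg i.p. Bar test at 120 min: bar 6' high, up to 60 s, mean of three trials.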

Mus musculus [5] = experiment: Reversal of haloperidol-induced catalepsy in GPR6 knock out mouse assessed as reduction in catalepsy at 0.3 mg/kg, ip measured after 120 min; format: functional, organism-based
Summary of the method: (§1)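 Wild-type C57BL/6J and GPR6 knock-out male mice (n = 6/group): KW6002 at 0.3 mg/kg i.p. given with haloperidol 1 mg/kg i.p. Bar test at 120 min: bar 2' high, maximum 60 s, three trials averaged.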

Mus musculus [6] = experiment: Reversal of haloperidol-induced catalepsy in C57BL/6 mouse assessed as reduction in catalepsy at 0.3 mg/kg, ip measured after 120 min; format: functional, organism-based; summary of the method: as §1
[7] = target: T1, G-protein coupled receptor 6; experiment: Inverse agonist activity at human GPR6 expressed in CHO-K1 cells assessed as modulation of cAMP level incubated for 20 hrs by TR-FRET assay relative to control; format: functional, cell-based; conditions: filed as inverse agonist
Summary of the method: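 T-REx-CHO-K1 cells stably carrying tetracycline-inducible human GPR6 were induced with 2.0 μg/mL doxycycline for 20 h at 37 °C. Constitutive activity was measured with no agonist. Compound in Krebs Ringer's buffer with 0.5% fatty-acid-free BSA was added for 45 min at 37 °C. Eu-cAMP tracer (10 min) and ULight anti-cAMP antibody (1 h, RT) followed for TR-FRET. Four-parameter logistic fit; ≥2 experiments, triplicate.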

Cytochrome P450 2D6 = Cytochrome P450 2D6 (Homo sapiens, UniProt P10635); experiment: Inhibition of CYP2D6 (unknown origin); format: ADME
hERG (KCNH2) = hERG (KCNH2) (Homo sapiens, UniProt Q12809); experiment: Inhibition of human ERG at 10 uM relative to control; format: toxicity
[8] = Lipophilicity, log D of compound; format: physicochemical; conditions: octanol/water
P-gp (MDR1, ABCB1) = P-gp (MDR1, ABCB1) (Homo sapiens, UniProt P08183); experiment: Substrate activity at P-gp (unknown origin) transfected in pig LLC-PK1 cells expressing MDR1 gene assessed as efflux ratio; format: ADME, cell-based
[9] = Unbound intrinsic clearance in human hepatocytes; format: ADME, cell-based, Hepatocyte
[10] = target: Voltage-gated inwardly rectifying potassium channel KCNH2 (Homo sapiens, UniProt Q12809); experiment: Inhibition of human ERG; format: toxicity
[11] = target: T1, G-protein coupled receptor 6; experiment: Displacement of 3H-RL338 from human GPR6 expressed in T-REx-CHO-GPR6 cells assessed as inhibition constant by competition binding assay; format: cell-based
Summary of the method: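 Competition filtration binding on membranes from doxycycline-inducible T-REx-CHO cells expressing human GPR6 (15 μg/well). Tracer is 3H-RL-338, and test compound top concentration is 5 μM final. Buffer: 50 mM Tris pH 7.4, 50 mM NaCl, 6 mM MgCl2, 0.1% fatty acid free BSA, protease inhibitors. Incubated 2 h at room temperature, filtered, washed cold, scintillation counted. IC50 comes from a four-parameter fit; Ki by Cheng–Prusoff using the 3H-RL-338 Kd (2.4 or 5 nM, by batch).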

[12] = Permeability of compound across apical to basolateral side in pig LLC-PK1 cells expressing MDR1; format: ADME, cell-based, Sus scrofa; conditions: read-out: permeability
[13] = Intrinsic clearance in human hepatocytes; format: ADME, cell-based, Hepatocyte; conditions: read-out: CLH
[14] = Intrinsic clearance in human liver microsomes; format: ADME, Microsome; conditions: read-out: CLH
Mus musculus [15] = experiment: Reversal of haloperidol-induced catalepsy in GPR6 knock out mouse assessed as reduction in catalepsy at 30 mg/kg, sc measured after 120 min; format: functional, organism-based
Summary of the method: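 Male GPR6 knock-out mice (n = 6/group) received haloperidol 1 mg/kg i.p. with vehicle (10% DMSO, 0.5% methylcellulose) or compound 30 mg/kg s.c. at the same time. Bar test at 120 min: bar 2' high, up to 60 s, average of three trials.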

Rattus norvegicus [16] = experiment: Reversal of haloperidol-induced catalepsy in Sprague-Dawley rat assessed as reduction in catalepsy at 0.1 to 30 mg/kg, sc measured after 120 min; format: functional, organism-based; conditions: dose 0.1-30 mg/kg
Summary of the method: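 Male Sprague-Dawley rats (n = 9–10/group) received haloperidol 1 mg/kg i.p. together with vehicle (10% DMSO, 0.5% methylcellulose) or compound at 0.1–30 mg/kg s.c. Bar test at 120 min: front paws placed on a bar 6' high, time recorded up to 60 s. Three trials were averaged.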

Sequence of hERG (KCNH2) (Q12809 whole entry): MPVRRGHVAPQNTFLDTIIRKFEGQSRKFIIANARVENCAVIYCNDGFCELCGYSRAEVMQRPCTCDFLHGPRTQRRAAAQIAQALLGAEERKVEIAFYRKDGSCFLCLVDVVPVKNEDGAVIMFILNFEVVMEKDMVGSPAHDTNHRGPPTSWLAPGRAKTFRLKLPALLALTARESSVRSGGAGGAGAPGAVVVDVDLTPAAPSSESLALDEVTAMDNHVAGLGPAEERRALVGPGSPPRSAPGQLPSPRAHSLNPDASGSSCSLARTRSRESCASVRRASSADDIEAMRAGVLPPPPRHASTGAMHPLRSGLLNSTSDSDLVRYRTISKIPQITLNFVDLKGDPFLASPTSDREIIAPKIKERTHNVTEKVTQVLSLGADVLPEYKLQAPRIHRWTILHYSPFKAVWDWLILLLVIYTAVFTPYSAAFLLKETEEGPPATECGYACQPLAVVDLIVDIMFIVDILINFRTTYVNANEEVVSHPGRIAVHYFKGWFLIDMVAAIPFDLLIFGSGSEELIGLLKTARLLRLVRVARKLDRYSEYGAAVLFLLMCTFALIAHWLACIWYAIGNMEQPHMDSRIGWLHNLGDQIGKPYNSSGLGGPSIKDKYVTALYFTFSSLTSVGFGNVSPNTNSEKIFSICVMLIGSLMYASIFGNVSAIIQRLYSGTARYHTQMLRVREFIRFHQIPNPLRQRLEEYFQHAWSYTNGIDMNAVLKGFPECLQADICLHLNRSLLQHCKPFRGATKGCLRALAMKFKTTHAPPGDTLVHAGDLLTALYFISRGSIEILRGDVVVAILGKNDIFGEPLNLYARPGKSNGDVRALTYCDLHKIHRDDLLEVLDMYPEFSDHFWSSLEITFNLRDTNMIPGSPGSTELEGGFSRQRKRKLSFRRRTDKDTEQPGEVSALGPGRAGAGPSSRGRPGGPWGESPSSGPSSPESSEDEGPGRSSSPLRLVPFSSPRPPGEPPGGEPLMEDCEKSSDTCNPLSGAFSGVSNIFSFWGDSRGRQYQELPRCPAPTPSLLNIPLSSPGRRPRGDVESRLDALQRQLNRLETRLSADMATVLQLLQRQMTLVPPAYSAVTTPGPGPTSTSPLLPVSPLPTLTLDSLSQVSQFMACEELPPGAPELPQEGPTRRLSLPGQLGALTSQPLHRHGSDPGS
T1 sequence (P46095 whole entry): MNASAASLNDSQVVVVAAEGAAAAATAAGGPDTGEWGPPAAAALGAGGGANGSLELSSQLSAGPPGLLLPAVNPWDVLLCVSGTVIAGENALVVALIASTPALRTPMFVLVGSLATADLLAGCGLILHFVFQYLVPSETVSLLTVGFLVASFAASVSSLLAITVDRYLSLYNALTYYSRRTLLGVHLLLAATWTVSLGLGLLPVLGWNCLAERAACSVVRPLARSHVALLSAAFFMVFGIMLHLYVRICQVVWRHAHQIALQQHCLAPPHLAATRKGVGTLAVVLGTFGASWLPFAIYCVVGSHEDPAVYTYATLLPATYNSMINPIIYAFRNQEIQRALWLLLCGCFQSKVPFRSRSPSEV
Sequence of Cytochrome P450 2D6 (P10635 whole entry): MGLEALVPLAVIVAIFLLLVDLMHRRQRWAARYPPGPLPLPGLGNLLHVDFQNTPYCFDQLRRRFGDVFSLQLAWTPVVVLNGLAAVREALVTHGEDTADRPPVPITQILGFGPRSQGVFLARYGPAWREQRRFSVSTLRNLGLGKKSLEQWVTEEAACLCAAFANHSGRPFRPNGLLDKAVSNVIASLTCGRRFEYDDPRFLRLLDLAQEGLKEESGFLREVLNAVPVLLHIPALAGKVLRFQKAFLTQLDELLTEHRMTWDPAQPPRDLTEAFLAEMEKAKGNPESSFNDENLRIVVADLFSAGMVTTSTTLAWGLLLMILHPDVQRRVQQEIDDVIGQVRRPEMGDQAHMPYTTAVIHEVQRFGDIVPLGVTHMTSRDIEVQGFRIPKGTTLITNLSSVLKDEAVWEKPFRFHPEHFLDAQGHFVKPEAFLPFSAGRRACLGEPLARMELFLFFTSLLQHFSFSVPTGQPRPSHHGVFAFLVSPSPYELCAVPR
Sequence of P-gp (MDR1, ABCB1) (P08183 whole entry): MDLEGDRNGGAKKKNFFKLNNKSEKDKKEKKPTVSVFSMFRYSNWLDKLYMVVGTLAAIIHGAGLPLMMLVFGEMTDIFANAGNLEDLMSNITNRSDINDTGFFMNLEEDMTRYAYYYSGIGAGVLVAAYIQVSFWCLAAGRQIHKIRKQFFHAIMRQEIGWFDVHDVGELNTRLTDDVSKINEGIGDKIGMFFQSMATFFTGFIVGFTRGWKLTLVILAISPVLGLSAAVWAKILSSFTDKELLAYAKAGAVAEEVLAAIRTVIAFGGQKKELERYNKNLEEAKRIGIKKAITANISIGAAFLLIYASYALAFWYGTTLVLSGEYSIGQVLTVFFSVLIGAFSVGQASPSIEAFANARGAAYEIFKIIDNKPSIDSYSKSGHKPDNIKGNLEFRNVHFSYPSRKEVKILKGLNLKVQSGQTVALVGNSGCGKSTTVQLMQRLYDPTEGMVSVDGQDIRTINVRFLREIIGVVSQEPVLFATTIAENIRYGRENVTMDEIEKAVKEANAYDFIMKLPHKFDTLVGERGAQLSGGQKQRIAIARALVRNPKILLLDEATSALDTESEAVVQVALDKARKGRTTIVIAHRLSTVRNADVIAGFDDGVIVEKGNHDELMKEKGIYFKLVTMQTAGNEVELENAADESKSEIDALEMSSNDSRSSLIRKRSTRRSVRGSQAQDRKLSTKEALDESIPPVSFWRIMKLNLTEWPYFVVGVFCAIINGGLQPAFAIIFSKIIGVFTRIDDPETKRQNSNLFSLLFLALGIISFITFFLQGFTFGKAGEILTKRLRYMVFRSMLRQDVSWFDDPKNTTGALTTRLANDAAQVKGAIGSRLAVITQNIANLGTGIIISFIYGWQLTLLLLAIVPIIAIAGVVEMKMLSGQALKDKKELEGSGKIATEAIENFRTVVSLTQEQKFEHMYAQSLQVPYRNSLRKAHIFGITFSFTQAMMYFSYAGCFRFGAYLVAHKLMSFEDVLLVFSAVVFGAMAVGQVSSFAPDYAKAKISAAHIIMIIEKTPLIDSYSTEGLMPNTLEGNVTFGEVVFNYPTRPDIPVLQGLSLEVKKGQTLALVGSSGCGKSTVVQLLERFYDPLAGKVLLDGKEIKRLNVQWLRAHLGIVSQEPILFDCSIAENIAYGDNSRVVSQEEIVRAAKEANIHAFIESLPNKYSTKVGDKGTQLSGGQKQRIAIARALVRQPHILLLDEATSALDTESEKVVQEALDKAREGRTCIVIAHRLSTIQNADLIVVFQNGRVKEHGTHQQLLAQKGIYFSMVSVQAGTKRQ
Sequence of Voltage-gated inwardly rectifying potassium channel KCNH2 (Q12809 whole entry): as the sequence (Q12809 whole entry) above

Compound | fold change (FC) (Homo sapiens [1]) | fold change (FC) (Homo sapiens [2]) | EC50 [3] [nM] | Emax [7] [%] | IC50 (Cytochrome P450 2D6) [nM] | inhibition at 10 µM (hERG (KCNH2)) [%] | other results
Fc1ccc(Cl)cc1CN1CCN(c2nc3cnccc3nc2NC2CC2)CC1 | 15 | 638 | 29 | – | – | – | –
CCn1c(=O)c2c(nc(/C=C/c3ccc(OC)c(OC)c3)n2C)n(CC)c1=O | – | – | – | – | – | – | Activity (Rattus norvegicus [4]): Active; Activity (Mus musculus [5]): Active; Activity (Mus musculus [6]): Active
Cc1cccc(CN2CCN(c3nc4nonc4nc3NC3CC3)CC2)c1 | – | – | 43000 | 73 | – | – | –
Cc1ccc2nc(N3CCN(Cc4cc(Cl)ccc4Cl)CC3)c(NC3CC3)nc2c1 | – | – | 16000 | 90 | – | – | –
Fc1ccc2nc(N3CCN(Cc4cc(Cl)ccc4Cl)CC3)c(NC3CC3)nc2c1 | – | – | 1200 | 90 | – | – | –
Cc1cccc(CN2CCN(c3nc4ccccc4nc3NC3CC3)CC2)c1 | – | – | 14000 | 110 | – | – | –
Cc1cc2nc(NC3CC3)c(N3CCC(Oc4ccc(F)cc4F)CC3)nc2cn1 | 105 | 19 | 29 | – | 6310 | 75 | –
CN(C)C(=O)c1ccc2nc(NC3CC3)c(N3CCN(Cc4cc(Cl)ccc4Cl)CC3)nc2c1 | – | – | 90 | 105 | – | – | –
Clc1ccc(Cl)c(CN2CCN(c3nc4ccccc4nc3NC3CC3)CC2)c1 | – | – | 2100 | 89 | – | – | –
Clc1ccc(Cl)c(CN2CCN(c3nc4ccncc4nc3NC3CC3)CC2)c1 | – | – | 55 | 102 | – | – | –
CC(C)Nc1nc2ccncc2nc1N1CCN(Cc2ccc(F)cc2F)CC1 | 14 | 9 | 21 | – | – | – | –
CC(C)Nc1nc2c(nc1N1CCC(Oc3ccc(F)cc3F)CC1)CCN(C)C2 | 69 | 21 | 89 | – | > 10000 | 36 | –
Cc1cc2nc(NC3CC3)c(N3CCN(Cc4ccc(F)cc4F)CC3)nc2cn1 | 78 | 14 | 29 | – | 3980 | 23 | –
CCC(=O)N1CCc2nc(N3CCN(Cc4ccc(F)cc4F)CC3)c(NC(C)C)nc2C1 | 16 | 20 | 30 | – | > 10000 | – | –
COc1ccc2nc(N3CCN(Cc4cc(Cl)ccc4Cl)CC3)c(NC3CC3)nc2c1 | – | – | 4100 | 90 | – | – | –
Cc1cc2nc(N3CCC(Oc4ccc(F)cc4F)CC3)c(NC(C)C)nc2cn1 | 47 | 19 | 61000 | – | 3980 | 71 | –
CC(=O)N1CCc2nc(N3CCC(Oc4ccc(F)cc4F)CC3)c(N[C@@H]3CCOC3)nc2C1 | – | – | 38000 | – | – | – | logD [8]: 3.6; efflux ratio (P-gp (MDR1, ABCB1)): 0.7; fraction unbound [9]: 0.51; IC50 [10]: 3500 nM; Ki [11]: 9.4 nM; Papp A→B [12]: 17 ×10⁻⁶ cm/s; CLint scaled [13]: 48 mL/min/kg; CLint scaled [14]: 62 mL/min/kg
Cc1cc2nc(NC(C)C)c(N3CCN(Cc4ccc(F)cc4F)CC3)nc2cn1 | 19 | 5 | 51000 | – | 3980 | 13 | –
CC(C)Nc1nc2cc(C#N)ncc2nc1N1CCC(Oc2ccc(F)cc2F)CC1 | 13 | 6 | 55 | – | – | – | –
Cc1cc2nc(N3CCC(Oc4ccc(F)cc4F)CC3)c(NC3CC3)nc2cn1 | 105 | 19 | 95 | – | 6310 | – | –
Cc1cc2nc(NC(C)C)c(N3CCC(Oc4ccc(F)cc4F)CC3)nc2cn1 | 27 | 13 | 16 | – | 6310 | 75 | –
N#Cc1ccc2nc(N3CCN(Cc4cc(Cl)ccc4Cl)CC3)c(NC3CC3)nc2c1 | – | – | 174 | 107 | – | – | –
Clc1ccc(Cl)c(CN2CCN(c3nc4cnccc4nc3NC3CC3)CC2)c1 | – | – | 53 | 110 | – | – | –
Fc1ccc(F)c(CN2CCN(c3nc4cnccc4nc3NC3CC3)CC2)c1 | – | – | 151 | – | 126 | 40 | –
Fc1ccc(CN2CCN(c3nc4cnccc4nc3NC3CC3)CC2)c(F)c1 | 80 | 21 | 39 | – | 50.1 | 40 | efflux ratio (P-gp (MDR1, ABCB1)): 0.5; Activity (Mus musculus [15]): inactive; Activity (Rattus norvegicus [16]): Dose-Dependent Effect; Ki [11]: 7 nM; Papp A→B [12]: 16 ×10⁻⁶ cm/s
